Each structure is given as a SMILES string. The source made the active and inactive calls. The calls are words filed in the database; no cut-off is given here.

Assay [1] addresses Actin, cytoplasmic 1 (Homo sapiens) (UniProt P60709). The assay can be described thus: Binding affinity to ACTB in human Jurkat cells at 150 uM followed by UV irradiation for 30 mins with Wood's glass filtered medium pressure mercury arc light after cell lysis measured after denaturing wash by SDS-PAGE based pull down assay. Put shortly:
(§1)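 Jurkat cells were grown in RPMI with 10% FBS (about 15×10^6 cells) and treated 2 h with 150 μM BioQ in 3% aqueous DMSO. They were heat-shocked at 43 °C for 30 min, recovered 1 h at 37 °C, and UV-irradiated (320–400 nm, peak 365 nm, 30 min, 4 °C) before or after sonication lysis. Streptavidin-agarose capture ran 1 h. Beads were washed ≥3× with lysis buffer or 2% SDS Tris pH 7.4, boiled, run on 12% SDS-PAGE and silver-stained.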

Assay [2] addresses Heat shock-related 70 kDa protein 2 (Homo sapiens) (UniProt P54652). Description: Binding affinity to HSPA2 in human Jurkat cells at 150 uM followed by UV irradiation for 30 mins with Wood's glass filtered medium pressure mercury arc light after cell lysis measured after denaturing wash by SDS-PAGE based pull down assay. The method, boiled down: as §1
Another assay is filed under the species Homo sapiens. The assay can be described thus: Binding affinity to CK2 at 150 uM followed by UV irradiation for 30 mins with Wood's glass filtered medium pressure mercury arc light by silver staining based pull down assay. The method, boiled down: (§2)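 CK2 (17.5–70 nM) was mixed with 150 μM BioQ in 400 μL 10 mM PBS pH 7.2 with protease inhibitors, with or without 10 mM MgCl2 and 2 μM ATP. Samples were irradiated 30 min on ice (320–400 nm, peak 365 nm) or left unirradiated. Capture was on streptavidin agarose for 1 h, with washes in lysis buffer or 2% SDS Tris buffer, then boiling, SDS-PAGE and silver staining.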

Assay [3] deals with T1, Splicing factor 3B subunit 3 (Homo sapiens) (UniProt Q15393).
T1 sequence (whole entry): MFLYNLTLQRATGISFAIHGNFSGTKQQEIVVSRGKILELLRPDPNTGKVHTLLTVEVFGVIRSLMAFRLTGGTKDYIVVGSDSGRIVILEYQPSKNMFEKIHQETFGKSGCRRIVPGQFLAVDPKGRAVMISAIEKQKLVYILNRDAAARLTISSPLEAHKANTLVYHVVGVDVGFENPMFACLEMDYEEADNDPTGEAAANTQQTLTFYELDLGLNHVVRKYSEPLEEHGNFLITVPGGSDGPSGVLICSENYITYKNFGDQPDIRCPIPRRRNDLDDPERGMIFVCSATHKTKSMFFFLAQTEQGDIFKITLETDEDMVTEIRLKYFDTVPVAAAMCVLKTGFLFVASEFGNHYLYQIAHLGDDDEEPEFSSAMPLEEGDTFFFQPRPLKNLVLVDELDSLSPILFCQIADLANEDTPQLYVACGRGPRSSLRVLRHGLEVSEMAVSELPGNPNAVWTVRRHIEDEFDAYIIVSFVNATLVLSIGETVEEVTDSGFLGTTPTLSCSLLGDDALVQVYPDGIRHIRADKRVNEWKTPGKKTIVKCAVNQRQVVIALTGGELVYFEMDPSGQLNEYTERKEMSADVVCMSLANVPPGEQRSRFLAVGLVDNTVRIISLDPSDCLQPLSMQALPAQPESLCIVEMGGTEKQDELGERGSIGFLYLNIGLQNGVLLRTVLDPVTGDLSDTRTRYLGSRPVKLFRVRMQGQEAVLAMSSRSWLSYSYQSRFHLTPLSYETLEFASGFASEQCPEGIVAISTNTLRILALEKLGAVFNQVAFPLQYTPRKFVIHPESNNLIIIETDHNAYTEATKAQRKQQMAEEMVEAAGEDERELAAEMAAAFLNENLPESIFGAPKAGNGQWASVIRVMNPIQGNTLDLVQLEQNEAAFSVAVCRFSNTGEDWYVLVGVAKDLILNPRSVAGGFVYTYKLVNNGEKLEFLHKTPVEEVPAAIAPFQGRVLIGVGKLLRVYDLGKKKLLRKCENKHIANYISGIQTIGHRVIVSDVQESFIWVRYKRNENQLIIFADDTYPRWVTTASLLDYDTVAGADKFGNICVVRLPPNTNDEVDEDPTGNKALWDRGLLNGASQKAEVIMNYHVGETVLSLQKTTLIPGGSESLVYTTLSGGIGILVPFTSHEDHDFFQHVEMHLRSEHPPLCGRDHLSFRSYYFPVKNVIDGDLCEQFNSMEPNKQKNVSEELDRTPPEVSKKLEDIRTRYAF
The assay can be described thus: Binding affinity to SF3B3 in human Jurkat cells at 150 uM followed by UV irradiation for 30 mins with Wood's glass filtered medium pressure mercury arc light prior to cell lysis measured after denaturing wash by SDS-PAGE based pull down assay. Put shortly:
as §1

The target in assay [4] is Casein kinase II subunit beta (Homo sapiens) (UniProt P67870). Description: Binding affinity to CK2beta at 150 uM followed by UV irradiation for 30 mins with Wood's glass filtered medium pressure mercury arc light by SDS-PAGE based pull down assay. The method, boiled down: as §2
Casein kinase II subunit beta (Homo sapiens), sequence (P67870 whole entry): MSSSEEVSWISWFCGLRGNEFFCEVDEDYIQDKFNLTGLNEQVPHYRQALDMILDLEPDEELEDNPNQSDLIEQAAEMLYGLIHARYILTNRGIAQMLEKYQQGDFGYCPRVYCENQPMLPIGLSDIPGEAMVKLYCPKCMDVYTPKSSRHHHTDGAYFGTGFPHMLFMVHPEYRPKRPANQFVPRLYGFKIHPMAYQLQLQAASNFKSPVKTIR
Another assay deals with Jurkat. Description: Binding affinity to quercetin binding protein in human Jurkat cells at 150 uM followed by UV irradiation for 30 mins with Wood's glass filtered medium pressure mercury arc light after cell lysis measured after denaturing wash by Western blotting based pull down assay in presence of heat shock. The method, boiled down:
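Streptavidin pull-downs from heat-shocked, BioQ-treated (150 μM), UV-irradiated Jurkat cells received a 2% SDS wash. Proteins were transferred from SDS gels to nitrocellulose and blocked overnight in 3% BSA at 4 °C. Blots were probed 1 h with HRP-conjugated anti-biotin antibody and developed with 4-chloro-1-naphthol/0.01% H2O2, with no-UV and no-probe controls.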
Background: A western blot detects proteins with antibodies after separation by electrophoresis.

The target of assay [5] is Actin, cytoplasmic 1 (Homo sapiens) (UniProt P60709). Description: Binding affinity to ACTB in human Jurkat cells at 150 uM followed by UV irradiation for 30 mins with Wood's glass filtered medium pressure mercury arc light prior to cell lysis measured after denaturing wash by LC-MS/MS based pull down assay. The method, boiled down:
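Silver-stained bands from cells irradiated before lysis were excised, destained, reduced with 10 mM DTT, alkylated with 50 mM iodoacetamide and digested with trypsin overnight. Peptides were extracted in 1% TFA/50% acetonitrile. Nano-C18 LC used a 2–50% acetonitrile gradient with 0.1% formic acid over 50 min at 260 nL/min, followed by MS/MS identification.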

Assay [6] deals with ATP synthase F(1) complex subunit beta, mitochondrial (Homo sapiens) (UniProt P06576). The assay can be described thus: Binding affinity to ATP5B in human Jurkat cells at 150 uM followed by UV irradiation for 30 mins with Wood's glass filtered medium pressure mercury arc light after cell lysis measured after denaturing wash by SDS-PAGE based pull down assay. Put shortly: as §1
ATP synthase F(1) complex subunit beta, mitochondrial (Homo sapiens), sequence (P06576 whole entry, one chain of several): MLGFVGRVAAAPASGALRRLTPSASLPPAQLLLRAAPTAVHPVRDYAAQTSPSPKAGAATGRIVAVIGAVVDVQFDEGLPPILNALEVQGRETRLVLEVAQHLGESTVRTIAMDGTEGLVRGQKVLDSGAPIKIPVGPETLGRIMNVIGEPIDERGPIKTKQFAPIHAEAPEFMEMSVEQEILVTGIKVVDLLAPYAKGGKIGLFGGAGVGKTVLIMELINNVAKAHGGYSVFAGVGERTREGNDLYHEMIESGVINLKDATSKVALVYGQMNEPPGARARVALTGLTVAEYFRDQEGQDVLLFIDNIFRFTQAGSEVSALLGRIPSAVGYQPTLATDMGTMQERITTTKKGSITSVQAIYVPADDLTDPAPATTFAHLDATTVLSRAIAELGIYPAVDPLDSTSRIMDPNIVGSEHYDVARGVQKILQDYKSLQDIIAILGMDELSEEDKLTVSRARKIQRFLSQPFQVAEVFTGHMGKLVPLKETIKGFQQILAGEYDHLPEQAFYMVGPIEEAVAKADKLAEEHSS

Heat shock-related 70 kDa protein 2 (Homo sapiens), sequence (P54652 whole entry): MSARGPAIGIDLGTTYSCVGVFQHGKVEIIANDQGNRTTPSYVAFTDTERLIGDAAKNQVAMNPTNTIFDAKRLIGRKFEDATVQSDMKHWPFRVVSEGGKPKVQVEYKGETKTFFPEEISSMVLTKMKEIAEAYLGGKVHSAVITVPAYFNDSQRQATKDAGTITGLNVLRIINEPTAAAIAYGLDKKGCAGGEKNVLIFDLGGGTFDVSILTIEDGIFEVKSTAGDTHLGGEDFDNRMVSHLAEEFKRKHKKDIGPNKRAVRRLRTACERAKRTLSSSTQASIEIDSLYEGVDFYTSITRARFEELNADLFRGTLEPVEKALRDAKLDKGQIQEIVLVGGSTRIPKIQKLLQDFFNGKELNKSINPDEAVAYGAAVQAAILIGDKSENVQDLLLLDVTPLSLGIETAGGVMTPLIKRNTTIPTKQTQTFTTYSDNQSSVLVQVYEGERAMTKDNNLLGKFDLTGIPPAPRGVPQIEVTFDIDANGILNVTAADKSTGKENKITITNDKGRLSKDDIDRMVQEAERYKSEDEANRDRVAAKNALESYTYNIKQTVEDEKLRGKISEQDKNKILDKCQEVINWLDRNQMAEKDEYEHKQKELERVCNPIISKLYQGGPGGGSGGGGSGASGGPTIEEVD

Regarding `O=C(CCCC[C@@H]1SC[C@@H]2NC(=O)N[C@@H]21)NCCOCCOCCNC(=O)COc1cc(O)c2c(=O)c(O)c(-c3ccc(O)c(O)c3)oc2c1`, the result (in assay [1]; in assay [2]; in assay [3]; in assay [4]; in the assay on Jurkat; in assay [5]) was Active. Also, in assay [6], the outcome was Active. The result in the assay filed under Homo sapiens was inactive.

(Values after ChEMBL document CHEMBL2062417, “Biotinylated quercetin as an intrinsic photoaffinity proteomics probe for the identification of quercetin target proteins” (Bioorg Med Chem, 2011).)
